The subject of data set [1] is Rattus norvegicus. Kind of data set: Neuroprotective activity in sc dosed Wistar rat transient middle cerebral artery occlusion model administered 30 mins after occlusion. The class given is functional, organism-based. A digest of the protocol: (§1)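 Female Wistar rats, 8 weeks old, underwent 90 min transient MCAO followed by reperfusion. Drug was given sc 30 min after occlusion at 0.8, 2.5 or 8.2 mg/kg, and controls received an equal volume of saline. At 24 h the brain was cut into 7 slices and TTC-stained. Infarct area per slice was measured by image analysis and summed to infarct volume; n = 5–6, mean ± SEM, Student's t-test.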

Data set [2] is described as follows: Inhibition of sodium channel in Wistar rat cerebrocortical synaptosomes assessed as inhibition of veratridine-induced depolarization using rhodamine-6G by spectrofluorometry. Format: subcellular, Brain.
The target in the next data set is hERG (KCNH2) (Homo sapiens, UniProt Q12809). Briefly: Inhibition of human ERG channel expressed in HEK293 cells at 1 uM by voltage patch clamp technique. The class given is cell-based. To be noted: HEK293 cells that express hERG. For orientation: The patch-clamp technique gives a direct electrical read-out from membranes.
Sequence of hERG (KCNH2) (Q12809 whole entry): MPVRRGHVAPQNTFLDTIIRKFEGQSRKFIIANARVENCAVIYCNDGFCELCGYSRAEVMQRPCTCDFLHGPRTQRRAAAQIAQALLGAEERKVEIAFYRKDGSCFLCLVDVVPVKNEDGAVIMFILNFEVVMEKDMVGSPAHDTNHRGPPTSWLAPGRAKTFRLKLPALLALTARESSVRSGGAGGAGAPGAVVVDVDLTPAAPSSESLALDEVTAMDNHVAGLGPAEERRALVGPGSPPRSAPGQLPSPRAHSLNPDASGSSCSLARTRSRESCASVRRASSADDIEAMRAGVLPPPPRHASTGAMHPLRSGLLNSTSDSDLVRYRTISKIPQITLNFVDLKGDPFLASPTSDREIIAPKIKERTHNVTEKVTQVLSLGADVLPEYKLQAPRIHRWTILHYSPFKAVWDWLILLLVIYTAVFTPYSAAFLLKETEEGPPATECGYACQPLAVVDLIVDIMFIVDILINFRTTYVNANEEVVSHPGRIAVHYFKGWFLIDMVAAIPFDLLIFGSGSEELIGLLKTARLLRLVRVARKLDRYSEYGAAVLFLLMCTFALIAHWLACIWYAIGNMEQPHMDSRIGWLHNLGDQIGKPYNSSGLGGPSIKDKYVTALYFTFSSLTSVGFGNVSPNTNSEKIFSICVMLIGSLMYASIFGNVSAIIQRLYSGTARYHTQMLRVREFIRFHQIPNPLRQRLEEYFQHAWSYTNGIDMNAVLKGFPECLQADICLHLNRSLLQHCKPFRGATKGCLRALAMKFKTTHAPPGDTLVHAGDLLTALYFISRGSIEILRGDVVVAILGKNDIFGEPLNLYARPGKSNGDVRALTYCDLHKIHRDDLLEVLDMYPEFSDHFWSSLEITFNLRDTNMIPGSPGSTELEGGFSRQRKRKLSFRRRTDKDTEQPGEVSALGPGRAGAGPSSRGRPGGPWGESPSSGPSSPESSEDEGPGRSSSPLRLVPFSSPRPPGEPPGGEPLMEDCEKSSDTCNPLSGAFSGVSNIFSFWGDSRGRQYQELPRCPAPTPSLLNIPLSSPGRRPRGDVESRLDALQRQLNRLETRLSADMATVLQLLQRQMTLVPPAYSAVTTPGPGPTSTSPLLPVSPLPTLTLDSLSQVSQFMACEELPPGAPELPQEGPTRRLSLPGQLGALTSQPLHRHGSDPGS
Data set [3] in a line: Neuroprotective activity in guinea pig papillary muscles assessed as action potential duration at 90% repolarization at 30 uM after 30 mins relative to control. The class given is functional, Cavia porcellus, Muscle tissue. A digest of the protocol:
(§2)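 Intracellular action potentials were evoked by 1 ms pulses at 1.5–3 times the voltage threshold, with all solutions held at 36 °C. APD90 was recorded before and 30 min after compound exposure and expressed against the pre-treatment value.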

Data set [4] is described as follows: Neuroprotective activity in guinea pig papillary muscles assessed as action potential duration at 90% repolarization at 3 uM after 30 mins relative to control. The class given is functional, Cavia porcellus, Muscle tissue. A digest of the protocol:
as §2

Data set [5] in a line: Neuroprotective activity in guinea pig papillary muscles assessed as action potential duration at 90% repolarization at 10 uM after 30 mins relative to control. Format: functional, Cavia porcellus, Muscle tissue. A digest of the protocol: as §2
Data set [6] deals with Rattus norvegicus. Kind of data set: Neuroprotective activity in Wistar rat transient MCAO model assessed as reduction in cerebral infarction size at 8.2 mg/kg, sc (reference value: 379.8 +/- 43.8 mm'3). Particulars: route subcutaneous. Format: functional. A digest of the protocol:
as §1

In data set [7] the test system is Rattus norvegicus. Briefly: Neuroprotective activity in Wistar rat transient middle cerebral artery occlusion model at 8.2 mg/kg, sc administered 30 mins after occlusion. The class given is functional. To be noted: route subcutaneous. A digest of the protocol: as §1
Data set [8] in a line: Neuroprotective activity in guinea pig papillary muscles assessed as action potential duration at 90% repolarization at 100 uM after 30 mins relative to control. Format: functional, Cavia porcellus, Muscle tissue. A digest of the protocol: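 Action potentials were evoked by 1 ms stimuli at 1.5–3 times threshold voltage, with all solutions kept at 36 °C. APD90 was recorded before compound exposure and again 30 min after.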

Data set [9] deals with Rattus norvegicus. Briefly: Neuroprotective activity in Wistar rat transient middle cerebral artery occlusion model at 0.8 mg/kg, sc administered 30 mins after occlusion. Format: functional. Particulars: route subcutaneous. A digest of the protocol:
as §1

Data set [10] has as its system Rattus norvegicus. Briefly: Neuroprotective activity in Wistar rat transient middle cerebral artery occlusion model at 2.5 mg/kg, sc administered 30 mins after occlusion. The class given is functional. To be noted: route subcutaneous. A digest of the protocol:
as §1

`c1ccc(CN2C[C@@H](NC3CCCCC3)[C@H](c3ccccc3)C2)cc1` (racemic): in the data set with Rattus norvegicus [1], the Activity result was “Dose-dependent effect”.
As to `c1ccc(CN2C[C@@H](NC3CCCCC3)[C@H](c3ccccc3)C2)cc1`, the IC50 in [2] worked out at 540 nM.
Regarding `c1ccc(CN2C[C@@H](NC3CCCCC3)[C@H](C3CCCCC3)C2)cc1` (racemic), the inhibition at 1 µM at hERG (KCNH2) was determined as 35%. Also, the IC50 in data set [2] came out at 740 nM.
As to `OC(COc1ccc2c(c1)CCC2)CN1CCC(c2nc3ccccc3[nH]2)CC1` (configuration not stated), the inhibition at 1 µM on hERG (KCNH2) was determined as 99%.
Regarding `c1ccc(CN2C[C@H](NC3CCCCC3)[C@H](c3ccccc3)C2)cc1`, 1 µM produced 28% inhibition at hERG (KCNH2). Besides, the IC50 in data set [2] came out at 560 nM.
`C[C@@H](CN1CC[C@@]2(C)c3cccc(O)c3C[C@@H]1C2(C)C)OCc1ccccc1.Cl`: the Activity in data set [3] turned out to be 72.9%; in [4], 96.6%; in data set [5], 89.1%. Moreover, testing at 1 µM at hERG (KCNH2) gave an inhibition of 69%.
On hERG (KCNH2), `O=C(N[C@@H]1CN(Cc2ccccc2)C[C@H]1c1ccccc1)c1ccccc1` (racemic) came in with an inhibition at 1 µM of 45%. Besides, the concentration for half-maximal inhibition (IC50) in data set [2] is 1900 nM.
In turn, `c1ccc(CN[C@@H]2CN(Cc3ccccc3)C[C@H]2c2ccccc2)cc1` (racemic) displayed an inhibition at 1 µM at hERG (KCNH2) of 57%. Further, in data set [2], the IC50 is 640 nM.
Take `Cc1nc(OCCCCCN2CCCCC2)cc(-c2ccc(F)cc2)n1`: the inhibition at 1 µM against hERG (KCNH2) turned out to be 60%.
Molecule `c1ccc(CN2C[C@@H](Nc3ccccc3)[C@H](c3ccccc3)C2)cc1` (racemic) displayed an inhibition at 1 µM against hERG (KCNH2) of 43%. Further, in data set [2], the concentration for half-maximal inhibition (IC50) was found to be 480 nM.
For the molecule `Cc1cc(OC[C@@H](O)CN2CCN(c3ccc(Cc4ccc(F)cc4)cc3)CC2)c(C)c(C)c1N`, the inhibition at 1 µM at hERG (KCNH2) was determined as 78%.
As for `O=C(N[C@@H]1CN(Cc2ccccc2)C[C@H]1c1ccccc1)C1CCCCC1` (racemic), testing at 1 µM against hERG (KCNH2) gave an inhibition of 31%. Also, the IC50 in data set [2] came to 480 nM.
As to `c1ccc([C@@H]2CN(C3CCCCC3)C[C@H]2NC2CCCCC2)cc1` (racemic), the IC50 in data set [2] amounted to 3350 nM.
`c1ccc(CN2C[C@@H](NCC3CCCCC3)[C@H](C3CCCCC3)C2)cc1` (racemic) showed an inhibition at 1 µM at hERG (KCNH2) of 60%. Further, in data set [2], the IC50 stood at 560 nM.
Regarding `c1ccc(CN2C[C@@H](NCC3CCCCC3)[C@H](c3ccccc3)C2)cc1` (racemic), on hERG (KCNH2), the inhibition at 1 µM was 60%. The IC50 in data set [2] is 320 nM.
As to `c1ccc(CN[C@@H]2CN(Cc3ccccc3)C[C@H]2C2CCCCC2)cc1` (racemic), the inhibition at 1 µM at hERG (KCNH2) came out at 79%. Further, in data set [2], the IC50 worked out at 900 nM.
In the case of `Cl.Cl.c1ccc(CN2C[C@@H](NC3CCCCC3)[C@H](c3ccccc3)C2)cc1` (racemic), the Activity is listed as 166.7 mm3 with Rattus norvegicus [6]; 92.3% in [3]; 56% in the data set with Rattus norvegicus [7]; 90.8% in data set [8]; 27% with Rattus norvegicus [9]; 95.3% in [5]. In the data set on Rattus norvegicus [10], the Activity is reported as 37%. In addition, the inhibition at 1 µM against hERG (KCNH2) amounted to 8.4%. In data set [2], the half-maximal inhibitory concentration (IC50) is 510 nM.
Consider `c1ccc([C@@H]2CN(CC3CCCCC3)C[C@H]2NC2CCCCC2)cc1` (racemic), for which 1 µM produced 45% inhibition against hERG (KCNH2). For the same molecule, the IC50 in data set [2] came out at 380 nM.
The molecule `O=C(N[C@@H]1CN(Cc2ccccc2)C[C@H]1C1CCCCC1)C1CCCCC1` (racemic) showed an inhibition at 1 µM against hERG (KCNH2) of 45%. In data set [2], the IC50 is 740 nM.
On to `c1ccc(CN2C[C@H](NC3CCCCC3)[C@@H](c3ccccc3)C2)cc1`, for which the IC50 in data set [2] was determined as 570 nM.

As usually defined, the IC50 is the concentration at which inhibition is half-maximal. What is called inhibition is the share of the control response that was lost under treatment.

Values taken from ChEMBL document CHEMBL2401676, “Synthesis and biological evaluation of pyrrolidine derivatives as novel and potent sodium channel blockers for the treatment of ischemic stroke” (Bioorg Med Chem Lett, 2013).
